Assay results: ChEMBL document CHEMBL1125298, “Hypocholesterolemic activity of synthetic and natural tocotrienols” (J Med Chem, 1992); call rule not given here
≈ marks a conversion by molar mass, not a printed value. Where “and” joins values, the source holds several entries; their conditions need not be identical. Equal entries are not always repeated.

Tests used:
Rattus norvegicus [1] = species: Rattus norvegicus; experiment: Compound is evaluated for the inhibition of cholesterol biosynthesis in isolated rat hepatocytes at the concentration 125 (ug/mL); format: functional, Hepatocyte
Rattus norvegicus [2] = species: Rattus norvegicus; experiment: Compound is evaluated for the inhibition of cholesterol biosynthesis in isolated rat hepatocytes at the concentration 500 (ug/mL); format: functional, Hepatocyte
Gallus gallus [3] = species: Gallus gallus; experiment: Compound is evaluated for the effect on lipid metabolism in 6-week-old male chickens at a concentration of 20 ppm in the diet and measured for total cholesterol; format: functional
Rattus norvegicus [4] = species: Rattus norvegicus; experiment: Compound is evaluated for the inhibition of cholesterol biosynthesis in isolated rat hepatocytes at the concentration 250 (ug/mL); format: functional, Hepatocyte
Rattus norvegicus [5] = species: Rattus norvegicus; experiment: Inhibitory concentration required to inhibit cholesterol synthesis in isolated rat Hepatocytes; format: functional, Hepatocyte
Gallus gallus [6] = species: Gallus gallus; experiment: picomoles of mevalonic acid synthesized per minute per mg of microsomal protein; format: functional, organism-based
Gallus gallus [7] = species: Gallus gallus; experiment: Compound is evaluated for the effect on lipid metabolism in 6-week-old male chickens at a concentration of 20 ppm in the diet and measured for LDL cholesterol; format: functional
Procedure, shortened: (§1)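 Male chicks were raised 2 weeks on a corn-soybean control diet, then fed 4 weeks on control diet or the same diet with compound added. All birds were fasted 36 h and refed 48 h before sacrifice. Serum cholesterol is given as mg/100 mL.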

HepG2 [8] = experiment: Compound evaluated for Percent inhibition of cholesterol synthesis from [14C]acetate in HepG2 cell; format: functional, Homo sapiens
HepG2 [9] = experiment: Compound evaluated for Percent inhibition of cholesterol synthesis from HMG-CoA Reductase in HepG2 cell; format: functional, Homo sapiens
Gallus gallus [10] = species: Gallus gallus; experiment: Compound is evaluated for the effect on lipid metabolism in 6-week-old male chickens at a concentration of 20 ppm in the diet and measured for HDL cholesterol; format: functional
Rattus norvegicus [11] = species: Rattus norvegicus; experiment: Compound was evaluated for percent inhibition of cholesterol biosynthesis in primary rat hepatocytes at a concentration of 275 ug/mL (pre-incubated for 45 min); format: functional; conditions: Hepatocyte
Rattus norvegicus [12] = species: Rattus norvegicus; experiment: Compound was evaluated for percent inhibition of cholesterol biosynthesis in primary rat hepatocytes at a concentration of 138 ug/mL (pre-incubated for 45 min); format: functional; conditions: Hepatocyte
Rattus norvegicus [13] = species: Rattus norvegicus; experiment: Compound was evaluated for percent inhibition of cholesterol biosynthesis in primary rat hepatocytes at a concentration of 1100 ug/mL (pre-incubated for 45 min); format: functional; conditions: Hepatocyte
Rattus norvegicus [14] = species: Rattus norvegicus; experiment: Compound was evaluated for percent inhibition of cholesterol biosynthesis in primary rat hepatocytes at a concentration of 2200 ug/mL (pre-incubated for 45 min); format: functional; conditions: Hepatocyte
Rattus norvegicus [15] = species: Rattus norvegicus; experiment: Compound was evaluated for percent inhibition of cholesterol biosynthesis in primary rat hepatocytes at a concentration of 550 ug/mL (pre-incubated for 45 min); format: functional; conditions: Hepatocyte
Rattus norvegicus [16] = species: Rattus norvegicus; experiment: Inhibitory concentration required to inhibit cholesterol biosynthesis in rat hepatocytes; format: functional, Hepatocyte
HepG2 [17] = experiment: Compound evaluated for percent inhibition of cholesterol synthesis from [14C]acetate in HepG2 cell; format: functional, Homo sapiens; design: concentration or dose not given beside the values
HepG2 [18] = experiment: Compound evaluated for percent inhibition of cholesterol synthesis from HMG-CoA Reductase in HepG2 cell; format: functional, Homo sapiens
Rattus norvegicus [19] = species: Rattus norvegicus; experiment: Percent inhibition of cholesterol biosynthesis in rat hepatocytes at a concentration of 210 (micro g/mL); format: functional, Hepatocyte
Rattus norvegicus [20] = species: Rattus norvegicus; experiment: Inhibitory concentration required to inhibit cholesterol synthesis in isolated rat Hepatocytes; no inhibition; format: functional; conditions: hepatocyte
Rattus norvegicus [21] = species: Rattus norvegicus; experiment: Compound is evaluated for the inhibition of cholesterol biosynthesis in isolated rat hepatocytes at the concentration 500 ug/mL; format: functional, Hepatocyte
Rattus norvegicus [22] = species: Rattus norvegicus; experiment: Percent inhibition at 250 ug/mL of binary mixtures of compound and alpha-tocotrienol on cholesterol synthesis in rat hepatocytes; format: functional, Hepatocyte
Rattus norvegicus [23] = species: Rattus norvegicus; experiment: Percent inhibition at 250 ug/mL of binary mixtures of compound and delta-tocotrienol on cholesterol synthesis in rat hepatocytes; format: functional, Hepatocyte
Rattus norvegicus [24] = species: Rattus norvegicus; experiment: Percent inhibition at 250 ug/mL of binary mixtures of compound and gamma-tocotrienol on cholesterol synthesis in rat hepatocytes; format: functional, Hepatocyte
HepG2 [25] = experiment: Compound is evaluated for the inhibition of cholesterol synthesis in HepG2 cells for an incubation time of 6 (h); format: functional, cell-based; conditions: Homo sapiens
Procedure, shortened: (§2)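 HepG2 cells were grown in RPMI-1640 with 10% FBS. At about 70% confluence they were switched to 7% lipid-depleted serum for 16 h. Compound in DMSO (0.5% v/v final) was added for the stated time. A [2-14C]acetate pulse over the final 60 min measured incorporation into digitonin-precipitable sterols. IC50 came from linear regression of at least four concentrations, each in duplicate.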

HepG2 [26] = experiment: Compound is evaluated for the inhibition of cholesterol synthesis in HepG2 cells for an incubation time of 2 (h); format: functional, cell-based; conditions: Homo sapiens; procedure, shortened: as §2
Gallus gallus [27] = species: Gallus gallus; experiment: picomoles of mevalonic acid synthesized per minute per mg of microsomal […] 45 p.p.m.); format: functional, organism-based
Gallus gallus [28] = species: Gallus gallus; experiment: picomoles of mevalonic acid synthesized per minute per mg of microsomal protein (dose 15 p.p.m.); format: functional, organism-based
Gallus gallus [29] = species: Gallus gallus; experiment: Compound is evaluated for the effect on lipid metabolism in 6-week-old male chickens at a concentration of 20 ppm in the diet and measured for total cholesterol (dose 45 p.p.m.); format: functional
Gallus gallus [30] = species: Gallus gallus; experiment: Compound is evaluated for the effect on lipid metabolism in 6-week-old male chickens at a concentration of 20 ppm in the diet and measured for HDL cholesterol dose 45 p.p.m.); format: functional
Gallus gallus [31] = species: Gallus gallus; experiment: picomoles of mevalonic acid synthesized per minute per mg of microsomal protein(dose 30 p.p.m.); format: functional, organism-based
Gallus gallus [32] = species: Gallus gallus; experiment: Compound is evaluated for the effect on lipid metabolism in 6-week-old male chickens at a concentration of 20 ppm in the diet and measured for LDL cholesterol (dose 30 p.p.m.); format: functional; procedure, shortened: as §1
Gallus gallus [33] = species: Gallus gallus; experiment: Compound is evaluated for the effect on lipid metabolism in 6-week-old male chickens at a concentration of 20 ppm in the diet and measured for total cholesterol (dose 15 p.p.m.); format: functional
Gallus gallus [34] = species: Gallus gallus; experiment: Compound is evaluated for the effect on lipid metabolism in 6-week-old male chickens at a concentration of 20 ppm in the diet and measured for total cholesterol (dose 30 p.p.m.); format: functional
HepG2 [35] = experiment: Compound is evaluated for the inhibition of cholesterol synthesis in HepG2 cells for an incubation time of 4 (h); format: functional, cell-based; conditions: Homo sapiens; procedure, shortened: as §2
Gallus gallus [36] = species: Gallus gallus; experiment: Compound is evaluated for the effect on lipid metabolism in 6-week-old male chickens at a concentration of 20 ppm in the diet and measured for LDL cholesterol dose 45 p.p.m.); format: functional; procedure, shortened: as §1
Gallus gallus [37] = species: Gallus gallus; experiment: Compound is evaluated for the effect on lipid metabolism in 6-week-old male chickens at a concentration of 20 ppm in the diet and measured for LDL cholesterol (dose 15 p.p.m.); format: functional; procedure, shortened: as §1
Gallus gallus [38] = species: Gallus gallus; experiment: Compound is evaluated for the effect on lipid metabolism in 6-week-old male chickens at a concentration of 20 ppm in the diet and measured for HDL cholesterol (dose 15 p.p.m.); format: functional
Gallus gallus [39] = species: Gallus gallus; experiment: Compound is evaluated for the effect on lipid metabolism in 6-week-old male chickens at a concentration of 20 ppm in the diet and measured for HDL cholesterol (dose 30 p.p.m.); format: functional

CC(C)=CCC/C(C)=C/CC/C(C)=C/CC[C@]1(C)CCc2cc(O)cc(C)c2O1 [DELTA-TOCOTRIENOL]
Inhibition (Rattus norvegicus [1]): 26% | Inhibition (Rattus norvegicus [2]): 62% and 63% | Total cholesterol (Gallus gallus [3]): 141 mg 100ml-1 | Inhibition (Rattus norvegicus [4]): 49% and 33% | IC50 (Rattus norvegicus [5]; Rattus norvegicus, Hepatocyte, read-out: IC50): 260 µg/mL (≈ 656 µM) | IC50 (Rattus norvegicus [5]; hepatocyte): 340 µg/mL (≈ 857 µM) | HMGR activity (Gallus gallus [6]): 550 | LDL cholesterol (Gallus gallus [7]): 41 mg 100ml-1 | Inhibition (HepG2 [8]): 77% | Inhibition (HepG2 [9]): 65% | HDL cholesterol (Gallus gallus [10]): 99 mg 100ml-1

CC(C)=CCC/C(C)=C/CC/C(C)=C/CC[C@]1(C)CCc2cc(O)ccc2O1 (mixture of isomers)
inhibition at 275 µg/mL (Rattus norvegicus [11]): 38% | IC50 (Rattus norvegicus [12]): 600 µg/mL | inhibition at 1100 µg/mL (Rattus norvegicus [13]): 60% | inhibition at 2200 µg/mL (Rattus norvegicus [14]): 70% | inhibition at 550 µg/mL (Rattus norvegicus [15]): 45% | Inhibition (Rattus norvegicus [16]): 31%

COCCOCOc1cc2c(c(C)c1C)OC(C)(CC/C=C/CCC=C(C)C)CC2 (stereo not drawn)
Inhibition (HepG2 [17]): 19%

CC(C)=CCC/C(C)=C/CC/C(C)=C/CCC1(C)CCc2cc(O)ccc2O1 (racemic)
Inhibition (HepG2 [17]): 63% | Inhibition (HepG2 [18]): 56%

Cc1c(C)c2c(c(C)c1O)CC[C@@](C)(CCC[C@H](C)CCC[C@H](C)CCCC(C)C)O2 [ALPHA-TOCOPHEROL]
Total cholesterol (Gallus gallus [3]): 190 mg 100ml-1 | Inhibition (Rattus norvegicus [4]): 0% | Inhibition (Rattus norvegicus [19]): 0% | IC50 (Rattus norvegicus [20]): Not Active | Inhibition (Rattus norvegicus [21]): 2% and 0% | Inhibition (Rattus norvegicus [22]): 3% | HMGR activity (Gallus gallus [6]): 1300 | LDL cholesterol (Gallus gallus [7]): 72 mg 100ml-1 | Inhibition (Rattus norvegicus [23]): 49% | Inhibition (Rattus norvegicus [24]): 42% | HDL cholesterol (Gallus gallus [10]): 113 mg 100ml-1

CC(C)=CCC/C(C)=C/CC/C(C)=C/CCC1(C)CCc2cc(O)c(C)c(C)c2O1 (racemic)
IC50 (HepG2 [25]): 3000 nM | IC50 (HepG2 [26]): 5900 nM | HMGR activity (Gallus gallus [27]): 551 | HMGR activity (Gallus gallus [28]): 603 | Total cholesterol (Gallus gallus [29]): 132 mg 100ml-1 | HDL cholesterol (Gallus gallus [30]): 96 mg 100ml-1 | Inhibition (HepG2 [8]): 71% | HMGR activity (Gallus gallus [31]): 561 | LDL cholesterol (Gallus gallus [32]): 39 mg 100ml-1 | Total cholesterol (Gallus gallus [33]): 143 mg 100ml-1 | Total cholesterol (Gallus gallus [34]): 138 mg 100ml-1 | IC50 (HepG2 [35]): 2800 nM | Inhibition (HepG2 [9]): 62% | LDL cholesterol (Gallus gallus [36]): 32 mg 100ml-1 | LDL cholesterol (Gallus gallus [37]): 44 mg 100ml-1 | HDL cholesterol (Gallus gallus [38]): 97 mg 100ml-1 | HDL cholesterol (Gallus gallus [39]): 97 mg 100ml-1
